{"source": "ChEMBL document CHEMBL4480417", "about": "“Methylsulfonylated Polyketides Produced by Neosartorya udagawae HDN13-313 via Exogenous Addition of Small Molecules” (J Nat Prod, 2019)", "key": {"[1]": {"tested_on": "HepG2", "assay": "Lipid lowering activity in human HepG2 cells assessed as reduction in oleic acid-induced lipid accumulation at 10 uM after 24 hrs by oil red O staining based spectrophotometric method", "format": "functional, cell-based", "outline": "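HepG2 cells in log phase seeded at 1.2 × 10^4 cells/well, grown 12 h to 70–80% confluence, then serum-starved 12 h in serum-free DMEM. Oleic acid added (final 80 μM) with test agent or simvastatin (final 10 μM), 24 h. Blank: DMEM only; OA alone as negative control. Cells fixed in 4% paraformaldehyde, rinsed with 60% 2-propanol, stained with 0.3% Oil Red O for 1 h, dye dissolved in DMSO, OD 358 nm; ≥3 experiments, mean ± SEM.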"}, "[2]": {"tested_on": "HL-60", "assay": "Cytotoxicity against human HL60 cells at 30 uM after 72 hrs by MTT assay", "format": "cell-based", "conditions": "hl-60, 72 h"}, "[3]": {"tested_on": "HCT-116", "assay": "Cytotoxicity against human HCT116 cells at 30 uM after 72 hrs by MTT assay", "format": "cell-based", "conditions": "hct-116, 72 h"}, "[4]": {"tested_on": "K562", "assay": "Cytotoxicity against human K562 cells at 30 uM after 72 hrs by MTT assay", "format": "cell-based", "conditions": "k562, 72 h"}, "[5]": {"tested_on": "HeLa", "assay": "Cytotoxicity against human HeLa cells at 30 uM after 72 hrs by MTT assay", "format": "cell-based"}}, "note": "Calls of active or inactive are those of the source. The calls are words filed in the database; no cut-off is given here.", "data": [{"smiles": "CCC(C)(C)C(=O)O[C@H]1C[C@@H](C)C=C2C=C[C@H](C)[C@H](CC[C@@H]3C[C@@H](O)CC(=O)O3)[C@H]21", "values": [{"measurement": "Activity", "setting": "[1]", "value": "Active"}]}, {"smiles": "COc1c(O)c(O)c(C)c(S(C)(=O)=O)c1O", "values": [{"measurement": "Activity", "setting": "[2]", "value": "Non-Toxic"}, {"measurement": "Activity", "setting": "[3]", "value": "Non-Toxic"}, {"measurement": "Activity", "setting": "[4]", "value": "Non-Toxic"}, {"measurement": "Activity", "setting": "[5]", "value": "Non-Toxic"}]}, {"smiles": "COc1cc(S(C)(=O)=O)cc2c(=O)oc3cc(CO)cc(O)c3c(=O)c12", "values": [{"measurement": "Activity", "setting": "[2]", "value": "Non-Toxic"}, {"measurement": "Activity", "setting": "[3]", "value": "Non-Toxic"}, {"measurement": "Activity", "setting": "[4]", "value": "Non-Toxic"}, {"measurement": "Activity", "setting": "[5]", "value": "Non-Toxic"}, {"measurement": "Activity", "setting": "[1]", "value": "Active"}]}, {"smiles": "COc1c(O)ccc2c(=O)oc3cc(CO)cc(O)c3c(=O)c12", "values": [{"measurement": "Activity", "setting": "[2]", "value": "Non-Toxic"}, {"measurement": "Activity", "setting": "[3]", "value": "Non-Toxic"}, {"measurement": "Activity", "setting": "[4]", "value": "Non-Toxic"}, {"measurement": "Activity", "setting": "[5]", "value": "Non-Toxic"}]}]}
